From ChEMBL document CHEMBL4346654 (Eur J Med Chem, 2019) come the findings set out here.

≈ marks a conversion by molar mass, not a printed value. Bounds are passed on as bounds.

Holding throughout (type): functional
Assay [1] concerns Staphylococcus aureus. Briefly: Antibacterial activity against MLS-resistant Staphylococcus aureus PU 32 expressing inducible ermA gene assessed as reduction in microbial growth by CLSI based two-fold broth dilution method. (In broth dilution the organism is exposed to a series of concentrations in liquid medium.)
The subject of assay [2] is Streptococcus pneumoniae. Briefly: Antibacterial activity against erythromycin-susceptible Streptococcus pneumoniae ATCC49619 assessed as reduction in microbial growth by CLSI based two-fold broth dilution method.
Assay [3] deals with Streptococcus pneumoniae. Put plainly: Bactericidal activity against erythromycin-susceptible Streptococcus pneumoniae ATCC49619 pretreated followed by subculture in absence of compound measured after 24 hrs. A digest of the protocol:
(§1)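 Isolates were identified by 16S rDNA sequencing. MIC was determined by CLSI-recommended two-fold broth dilution. For MBC, samples from 1–8 fold MIC were transferred to culture medium and subcultured for 24 h without antibiotic.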

Assay [4] deals with Haemophilus influenzae. Briefly: Antibacterial activity against azithromycin-susceptible Haemophilus influenzae ATCC 49247 assessed as reduction in microbial growth by CLSI based two-fold broth dilution method.
Assay [5] relates to Streptococcus pneumoniae. Briefly: Selectivity ratio of MBC to MIC for erythromycin-susceptible Streptococcus pneumoniae ATCC49619. Put shortly:
as §1

Assay [6] has as its system Streptococcus pneumoniae. Briefly: Antibacterial activity against Streptococcus pneumoniae 07P390 expressing constitutive ermB gene assessed as reduction in microbial growth by CLSI based two-fold broth dilution method.
Assay [7] has as its system Streptococcus pneumoniae. Briefly: Antibacterial activity against penicillin-susceptible Streptococcus pneumoniae PU 09 expressing mef gene assessed as reduction in microbial growth by CLSI based two-fold broth dilution method.
For assay [8], the system named is Streptococcus pneumoniae. Put plainly: Bactericidal activity against penicillin-susceptible Streptococcus pneumoniae PU 09 expressing mef gene pretreated followed by subculture in absence of compound measured after 24 hrs. Put shortly:
as §1

The test system of assay [9] is Streptococcus pneumoniae. Briefly: Selectivity ratio of MBC to MIC for penicillin-susceptible Streptococcus pneumoniae PU 09 expressing mef gene. Put shortly:
as §1

In assay [10] the test system is Streptococcus pneumoniae. Put plainly: Bactericidal activity against Streptococcus pneumoniae 07P390 expressing constitutive ermB gene pretreated followed by subculture in absence of compound measured after 24 hrs. Put shortly:
as §1

Assay [11] concerns Streptococcus pneumoniae. Put plainly: Selectivity ratio of MBC to MIC for Streptococcus pneumoniae 07P390 expressing constitutive ermB gene. Put shortly:
as §1

The test system of assay [12] is Haemophilus influenzae. Put plainly: Bactericidal activity against azithromycin-susceptible Haemophilus influenzae ATCC 49247 pretreated followed by subculture in absence of compound measured after 24 hrs. Put shortly: as §1
Assay [13] deals with Haemophilus influenzae. Briefly: Selectivity ratio of MBC to MIC for azithromycin-susceptible Haemophilus influenzae ATCC 49247. A digest of the protocol: as §1
Assay [14] deals with Streptococcus pyogenes. Put plainly: Antibacterial activity against MLS-resistant Streptococcus pyogenes 01-968 expressing inducible ermB gene assessed as reduction in microbial growth by CLSI based two-fold broth dilution method.
Assay [15] concerns Streptococcus pyogenes. Briefly: Bactericidal activity against MLS-resistant Streptococcus pyogenes 01-968 expressing inducible ermB gene pretreated followed by subculture in absence of compound measured after 24 hrs. Put shortly: (§2)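 MBC assay. Following MIC determination by CLSI standard two-fold broth dilution, samples at 1–8 fold MIC were transferred to fresh culture medium. They were subcultured for 24 h without antibiotic. Isolates were identified by 16S rDNA sequencing. S. aureus ATCC 29213 was used as a control strain.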

Assay [16] deals with Streptococcus pyogenes. Put plainly: Selectivity ratio of MBC to MIC for MLS-resistant Streptococcus pyogenes 01-968 expressing inducible ermB gene. Put shortly: (§3)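 MBC/MIC ratio. MIC was measured by CLSI standard two-fold broth dilution. MBC was measured by transferring samples at 1–8 fold MIC to culture medium and subculturing for 24 h without antibiotic. Isolates were identified by 16S rDNA sequencing.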

In assay [17] the test system is Staphylococcus aureus. Briefly: Bactericidal activity against MLS/methicillin-resistant Staphylococcus aureus PU 32 expressing inducible ermA gene pretreated followed by subculture in absence of compound measured after 24 hrs. Put shortly:
as §2

The test system of assay [18] is Staphylococcus aureus. Briefly: Selectivity ratio of MBC to MIC for MLS/methicillin-resistant Staphylococcus aureus PU 32 expressing inducible ermA gene. A digest of the protocol:
as §3

Assay [19] relates to Staphylococcus aureus. Briefly: Antibacterial activity against MLS-resistant Staphylococcus aureus PU 20 expressing constitutive ermC gene assessed as reduction in microbial growth by CLSI based two-fold broth dilution method.
Assay [20] concerns Staphylococcus aureus. Briefly: Bactericidal activity against MLS-resistant Staphylococcus aureus PU 20 expressing constitutive ermC gene pretreated followed by subculture in absence of compound measured after 24 hrs. Put shortly: as §2
Assay [21] concerns Streptococcus pyogenes. Briefly: Bactericidal activity against MLS-resistant Streptococcus pyogenes 12-206 expressing constitutive ermA gene pretreated followed by subculture in absence of compound measured after 24 hrs. Put shortly:
as §2

The subject of assay [22] is Streptococcus pyogenes. Briefly: Bactericidal activity against Streptococcus pyogenes 12-207 expressing mef gene pretreated followed by subculture in absence of compound measured after 24 hrs. Put shortly:
as §1

`CC[C@H]1OC(=O)[C@@](C)(F)C(=O)[C@H](C)[C@@H](O[C@@H]2O[C@H](C)C[C@H](N(C)C)[C@H]2O)[C@](C)(OC)C[C@@H](C)/C(=N\OC/C=C/c2ccc3[nH]ccc(=O)c3c2)[C@H](C)[C@H]2OC(=O)O[C@@]21C`: the MIC in assay [1] was found to be 1 mg/L; in [2], 0.125 mg/L; in assay [4] it was 16 mg/L; in assay [6], 16 mg/L; in [7], 4 mg/L; in [14], 0.062 mg/L. The MIC in assay [19] came out at 256 mg/L. The MBC in assay [3] is 0.5 mg/L (≈ 0.602 µM); in assay [8], 8 mg/L (≈ 9.64 µM); in assay [10] it was 32 mg/L (≈ 38.6 µM); in [12], 32 mg/L (≈ 38.6 µM); in assay [15] it was above 0.5 mg/L; in [17], above 8 mg/L. In addition, the MBC in [20] is above 256 mg/L. Also, the Selectivity ratio in assay [5] is 4; in assay [9], 2; in assay [11], 2; in [13], 2; in [16], above 8; in [18] it was above 8.
As for `CC[C@H]1OC(=O)[C@@](C)(F)C(=O)[C@H](C)[C@@H](O[C@@H]2O[C@H](C)C[C@H](N(C)C)[C@H]2O)[C@](C)(OC/C=C/c2ccc3[nH]ccc(=O)c3c2)C[C@@H](C)/C(=N\OC)[C@H](C)[C@H]2OC(=O)O[C@@]21C`, the MIC in assay [1] was 1 mg/L; in assay [2], 0.062 mg/L; in assay [4] it was 8 mg/L; in assay [6] it was 0.25 mg/L; in assay [7], 2 mg/L; in [14], 0.125 mg/L. For the same molecule, the MIC in assay [19] was found to be 256 mg/L. Moreover, the MBC was determined as 0.062 mg/L (≈ 0.0747 µM) in [3]; 4 mg/L (≈ 4.82 µM) in [8]; 1 mg/L (≈ 1.2 µM) in assay [10]; 16 mg/L (≈ 19.3 µM) in assay [12]; 1 mg/L (≈ 1.2 µM) in assay [15]; 8 mg/L (≈ 9.64 µM) in assay [17]. Also, the MBC in assay [20] is above 256 mg/L. The Selectivity ratio in assay [5] came out at 1; in [9] it was 2; in [11] it was 4; in assay [13], 2; in [16], 8; in assay [18], 8.
`CC[C@H]1OC(=O)[C@@](C)(F)C(=O)[C@H](C)[C@@H](O[C@@H]2O[C@H](C)C[C@H](N(C)C)[C@H]2O)[C@](C)(OC/C=C/c2cncc(C(N)=O)c2)C[C@@H](C)/C(=N\OC)[C@H](C)[C@H]2OC(=O)O[C@@]21C`: the MIC in [1] stood at 0.125 mg/L; in assay [2] it was 0.062 mg/L; in [4] it was 4 mg/L; in assay [6], 0.5 mg/L; in assay [7], 2 mg/L; in assay [14], 0.031 mg/L. For the same molecule, the MIC in [19] is above 256 mg/L. The MBC in assay [3] was 0.125 mg/L (≈ 0.155 µM); in assay [8] it was 8 mg/L (≈ 9.91 µM); in [10] it was 4 mg/L (≈ 4.96 µM); in assay [12] it was 8 mg/L (≈ 9.91 µM); in assay [15], above 0.25 mg/L; in assay [17], above 1 mg/L. Further, the Selectivity ratio was 2 in assay [5]; 4 in assay [9]; 8 in assay [11]; 2 in [13]; above 8 in assay [16]; above 8 in assay [18].
For `CC[C@H]1OC(=O)[C@@](C)(F)C(=O)[C@H](C)[C@@H](O[C@@H]2O[C@H](C)C[C@H](N(C)C)[C@H]2O)[C@](C)(OC)C[C@@H](C)/C(=N\OC/C=C/c2ccc3[nH]cc(C(=O)O)c(=O)c3c2)[C@H](C)[C@H]2OC(=O)O[C@@]21C`, the MIC in assay [1] turned out to be 2 mg/L; in assay [2] it was 0.125 mg/L; in assay [4] it was 32 mg/L; in assay [6] it was 4 mg/L; in assay [7] it was 2 mg/L; in assay [14], 0.016 mg/L. In addition, in assay [19], the MIC turned out to be 256 mg/L. Besides, the MBC in [3] was 0.125 mg/L (≈ 0.143 µM); in [8], 4 mg/L (≈ 4.58 µM); in assay [10], 16 mg/L (≈ 18.3 µM); in [12], 32 mg/L (≈ 36.6 µM); in assay [15], above 0.125 mg/L; in assay [17], 16 mg/L (≈ 18.3 µM). In addition, in [20], the MBC was above 256 mg/L. Further, the Selectivity ratio in assay [5] is listed as 1; in [9] it was 2; in assay [11], 4; in assay [13] it was 1; in assay [16], above 8; in assay [18], 8.
Consider `O=C(O)c1cn(C2CC2)c2cc(N3CCNCC3)c(F)cc2c1=O` [CIPROFLOXACIN], for which the MBC in assay [3] was 2 mg/L (≈ 6.04 µM); in [8] it was 4 mg/L (≈ 12.1 µM); in assay [10] it was 4 mg/L (≈ 12.1 µM); in assay [12], 0.004 to 0.008 mg/L (≈ 0.0121 to 0.0241 µM); in assay [15], 0.5 to 2 mg/L (≈ 1.51 to 6.04 µM); in [17], above 256 mg/L. The MBC in assay [20] is above 256 mg/L; in [21], above 1 mg/L; in [22], 2 mg/L (≈ 6.04 µM).
For `CC[C@H]1OC(=O)[C@@](C)(F)C(=O)[C@H](C)[C@@H](O[C@@H]2O[C@H](C)C[C@H](N(C)C)[C@H]2O)[C@](C)(OC)C[C@@H](C)/C(=N\OCC#Cc2ccc3[nH]ccc(=O)c3c2)[C@H](C)[C@H]2OC(=O)O[C@@]21C`, the MIC in [1] is 1 mg/L; in [2], 0.062 mg/L; in [4], 16 mg/L; in assay [6], 16 mg/L; in assay [7] it was 4 mg/L; in assay [14], at most 0.008 mg/L. For the same molecule, the MIC in assay [19] amounted to 256 mg/L. The MBC is 0.125 mg/L (≈ 0.151 µM) in [3]; 4 mg/L (≈ 4.83 µM) in assay [8]; 32 mg/L (≈ 38.6 µM) in [10]; 16 mg/L (≈ 19.3 µM) in assay [12]; above 0.062 mg/L in assay [15]; 8 mg/L (≈ 9.66 µM) in [17]. For the same molecule, the MBC in [20] is above 256 mg/L. For the same molecule, the Selectivity ratio in [5] is recorded as 2; in [9], 1; in assay [11], 2; in assay [13], 1; in [16] it was above 8; in assay [18], 8.
Regarding `CC[C@H]1OC(=O)[C@@](C)(F)C(=O)[C@H](C)[C@@H](O[C@@H]2O[C@H](C)C[C@H](N(C)C)[C@H]2O)[C@](C)(OC/C=C/c2ccc3ncc(C(=O)O)cc3c2)C[C@@H](C)/C(=N\OC)[C@H](C)[C@H]2OC(=O)O[C@@]21C`, the MIC in [1] was 0.062 mg/L; in assay [2], 0.031 mg/L; in [4], 4 mg/L; in [6], 0.5 mg/L; in assay [7], 8 mg/L; in assay [14], at most 0.008 mg/L. The MIC in assay [19] was above 256 mg/L. Moreover, the MBC in assay [3] is 0.062 mg/L (≈ 0.0723 µM); in assay [8], 16 mg/L (≈ 18.6 µM); in [10], 4 mg/L (≈ 4.66 µM); in assay [12], 8 mg/L (≈ 9.32 µM); in assay [15] it was above 0.062 mg/L; in assay [17], 0.5 mg/L (≈ 0.583 µM). For the same molecule, the Selectivity ratio in assay [5] was 2; in assay [9], 2; in assay [11], 8; in [13] it was 2; in assay [16] it was above 8; in [18], 8.
